Experiments:
SH-SY5Y = assay: Cytotoxicity against human SH-SY5Y cells up to 20 uM for 24 hrs by MTT assay; format: cell-based
Procedure, shortened: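 SH-SY5Y neuroblastoma cells; viability by mitochondrial reduction of MTT to formazan, reported as percent cell death at a single concentration.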

Beta-secretase 1 = Beta-secretase 1 (Homo sapiens, UniProt P56817); assay: Inhibition of human recombinant BACE1 preincubated after 1 hr by fluorescence assay
[1] = Inhibition of amyloid beta (25 to 35) aggregation for 4 days by Thioflavin-T fluorescence assay
Procedure, shortened: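 Aβ(25–35) dissolved at 1 mM in PBS (stock), diluted, mixed with quinone and held at 37 °C for 4 days; aggregation read by thioflavin-T fluorescence (ex 448/em 483 nm) after subtracting a ThT blank; IC50 derived.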

[2] = Induction of amyloid beta (25 to 35) disaggregation after 4 days by Thioflavin-T fluorescence assay
Procedure, shortened: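 Aβ(25–35) first held at 37 °C for 4 days to form fibrils, then exposed to quinone for another 4 days at 37 °C; remaining fibrils measured by thioflavin-T fluorescence (ex 448/em 483 nm) with ThT blank subtracted; IC50 derived.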

Beta-secretase 1, sequence (P56817 whole entry): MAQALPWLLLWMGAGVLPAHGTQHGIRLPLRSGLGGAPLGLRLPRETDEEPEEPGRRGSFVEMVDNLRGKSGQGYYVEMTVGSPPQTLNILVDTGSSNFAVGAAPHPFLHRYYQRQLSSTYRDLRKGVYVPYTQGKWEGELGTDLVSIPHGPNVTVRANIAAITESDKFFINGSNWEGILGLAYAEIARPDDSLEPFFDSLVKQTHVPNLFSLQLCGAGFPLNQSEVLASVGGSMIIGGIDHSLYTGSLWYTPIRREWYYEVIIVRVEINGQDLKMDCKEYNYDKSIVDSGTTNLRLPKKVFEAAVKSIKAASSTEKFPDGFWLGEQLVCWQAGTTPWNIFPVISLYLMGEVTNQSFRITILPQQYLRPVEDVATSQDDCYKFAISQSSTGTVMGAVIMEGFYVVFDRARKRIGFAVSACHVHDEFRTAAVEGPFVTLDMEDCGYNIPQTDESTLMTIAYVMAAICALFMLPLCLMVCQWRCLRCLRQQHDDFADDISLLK

| SMILES | IC50 (Beta-secretase 1) | IC50 [1] | IC50 [2] | IC50 ([1]; read-out: IC50) | IC50 ([2]; read-out: IC50) | Activity (SH-SY5Y) |
| --- | --- | --- | --- | --- | --- | --- |
| O=C1C=C(c2ccccc2)C(=O)C=C1c1ccccc1 |  |  |  |  |  | Toxic |
| O=C1C=C(c2ccc(C(F)(F)F)cc2)C(=O)C=C1c1ccccc1 | 6.52 µM |  |  | 14.2 µM | 12.3 µM | Non-toxic |
| O=C1C=C(c2ccc(F)cc2)C(=O)C=C1c1ccccc1 |  |  |  |  |  | 78.08% |
| COc1ccc(C2=CC(=O)C(c3ccccc3)=CC2=O)cc1 |  |  |  |  |  | 56.29% |
| COc1ccc(C2=CC(=O)C(c3ccc(F)cc3)=CC2=O)cc1 |  |  |  |  |  | 66.22% |
| O=C1C=C(c2ccccc2)C(=O)C(c2ccccc2)=C1 | 11.4 µM |  |  | 9.28 µM | 9 µM | Non-toxic |
| O=C1C=C(c2ccccc2)C(=O)C(c2ccc(C(F)(F)F)cc2)=C1 |  |  |  |  |  | 100% |
| COc1ccc(C2=CC(=O)C=C(c3ccc(F)cc3)C2=O)cc1 |  |  |  |  |  | 62.5% |
| Oc1cc(-c2ccccc2)c(O)cc1-c1ccccc1 | 16 µM |  |  | > 50 µM | 14.3 µM | Non-toxic |
| COc1ccc(-c2cc(O)cc(-c3ccccc3)c2O)cc1 | 9.1 µM |  |  | 17.8 µM | 8.24 µM | Non-toxic |
| CC(=O)Oc1cc(-c2ccc(C(F)(F)F)cc2)c(OC(C)=O)cc1-c1ccccc1 |  |  |  | > 50 µM | > 50 µM | Non-toxic |
| CC(=O)Oc1cc(-c2ccccc2)c(OC(C)=O)c(-c2ccccc2)c1 | 20 µM | Not Active | Not Active |  |  | Non-toxic |
| COc1ccc(-c2cc(OC(C)=O)cc(-c3ccccc3)c2OC(C)=O)cc1 | 11.1 µM | Not Active | Not Active |  |  | Non-toxic |
| COc1ccc(-c2cc(O)cc(-c3ccccc3)c2OC(C)=O)cc1 | 11.3 µM | Not Active | Not Active |  |  | Non-toxic |

More lines, main results first:

| IC50 (Beta-secretase 1) | IC50 [1] | IC50 [2] | IC50 ([1]; read-out: IC50) | IC50 ([2]; read-out: IC50) | SMILES | Activity (SH-SY5Y) |
| --- | --- | --- | --- | --- | --- | --- |
| 9.33 µM | Not Active | Not Active |  |  | O=C1C=C(c2ccccc2)C(=O)c2ccccc21 | Non-toxic |
| 8.22 µM | Not Active | Not Active |  |  | O=C1C=C(c2ccc(O)cc2)C(=O)c2ccccc21 | Non-toxic |
| 12.6 µM | Not Active | Not Active |  |  | O=C1C(c2ccccc2)=CC(=O)c2c(O)cccc21 | Non-toxic |
| 16.1 µM | Not Active | Not Active |  |  | O=C1C(c2ccc(O)cc2)=CC(=O)c2c(O)cccc21 | Non-toxic |
| 11.2 µM |  | Not Active | 22.6 µM |  | COc1ccc(C2=CC(=O)c3c(OC)cccc3C2=O)cc1 | Non-toxic |
| 8.98 µM | Not Active | Not Active |  |  | O=C1C=C(c2ccccc2)C(=O)c2c(O)cccc21 | Non-toxic |
| 10.3 µM |  |  | 16.6 µM | 5.05 µM | COc1cccc2c1C(=O)C(c1ccc(O)cc1)=CC2=O | Non-toxic |
| 23.3 µM |  |  | 6.37 µM | 7.15 µM | COc1ccc(C2=CC(=O)C(c3ccc(OC)cc3)=CC2=O)cc1 | Non-toxic |
| 13.4 µM |  |  | 9.56 µM | 7.87 µM | COc1ccc(C2=CC(=O)C=C(c3ccccc3)C2=O)cc1 | Non-toxic |
| 23.9 µM | Not Active |  |  | > 50 µM | COc1ccc(-c2cc(OC(C)=O)c(-c3ccc(OC)cc3)cc2OC(C)=O)cc1 | Non-toxic |
